In brackets after ≈: the same amount, converted by molar mass. Activity calls are given as the source filed them. The calls are words filed in the database; no cut-off is given here.
Assays:
[1] = test system: Nakaseomyces glabratus; test: (§1) Antifungal activity against 2.44 x 10^8 CFU Candida glabrata isolate 4293 infected in CD1 mouse assessed as inhibition of regrowth in fungal burden in kidney at 1 mg/kg/day, ip administered from day 1 to day 2 post viral challenge measured on day 7 postinfection; assay type: functional, organism-based
In short: (§2)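 Male CD1 mice (25 g) made neutropenic with cyclophosphamide 200 mg/kg/day ip on days −4, +1 and +4 postinfection. Infected iv with C. glabrata 4293 in 0.2 ml. Treatment began 24 h postchallenge, with 1 mg/kg/day ip in 0.2 ml. Sacrifice on day 3 or day 7. Kidney pairs homogenized; diluted and undiluted aliquots plated on Sabouraud dextrose agar for CFU. Medians reported; 7–8 mice per group.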

[2] = test system: Nakaseomyces glabratus; test: (§3) Antifungal activity against 1.04 x 10^8 CFU Candida glabrata isolate 4293 infected in CD1 mouse assessed as inhibition of regrowth in fungal burden in kidney at 1 mg/kg/day, ip administered from day 1 to day 2 post viral challenge measured on day 3 postinfection; assay type: functional, organism-based; in short: as §2
[3] = test system: Nakaseomyces glabratus; test: (§4) Antifungal activity against 1.04 x 10^8 CFU Candida glabrata isolate 4293 infected in CD1 mouse assessed as reduction in viral count per kidney pair at 1 mg/kg/day, ip administered from day 1 to day 2 followed by PEG-200 infusion from day 3 to day 6 post viral challenge measured on day 7 postinfection relative to control; assay type: functional, organism-based; in short: as §2
[4] = test system: Nakaseomyces glabratus; test: Antifungal activity against Candida glabrata isolate 4198 after 24 hrs by broth microdilution method; assay type: functional
In short: (§5)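 CLSI broth microdilution with final drug concentrations […], incubated at 35°C and read spectrophotometrically at 490 nm at 24 and 48 h. MIC is the first concentration giving 50% turbidity reduction versus control, or 90% for amphotericin B. Run in quintuplicate.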

[5] = test system: Candida parapsilosis; test: Antifungal activity against Candida parapsilosis ATCC 22019 after 24 hrs by broth microdilution method; assay type: functional; conditions: Lodderomyces parapsilosis, ATCC 22019, 24 h
In short: (§6)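 CLSI broth microdilution, final drug concentrations 0.0078–8 µg/ml. Incubated at 35°C and read at 24 and 48 h by OD490. MIC is the first concentration giving 50% (azole, echinocandin) or 90% (polyene) less turbidity than the drug-free control. Quintuplicate.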

[6] = test system: Nakaseomyces glabratus; test: Antifungal activity against Candida glabrata isolate 4293 after 24 hrs by broth microdilution method; assay type: functional; in short: as §6
[7] = test system: Nakaseomyces glabratus; test: Antifungal activity against Candida glabrata isolate 4205 after 24 hrs by broth microdilution method; assay type: functional; conditions: isolate 4205, 24 h; in short: as §5
[8] = test system: Nakaseomyces glabratus; test: Antifungal activity against 1.04 x 10^8 CFU Candida glabrata isolate 4293 infected in CD1 mouse assessed as inhibition of regrowth in fungal burden in kidney at 1 mg/kg/day, ip administered from day 1 to day 2 post viral challenge measured on day 7 postinfection; assay type: functional, organism-based; in short: as §2
[9] = test system: Nakaseomyces glabratus; test: Antifungal activity against 2.44 x 10^8 CFU Candida glabrata isolate 4293 infected in CD1 mouse assessed as reduction in fungal burden per kidney pair at 1 mg/kg/day, ip administered from day 1 to day 2 post viral challenge measured on day 3 postinfection; assay type: functional, organism-based; in short: as §2
[10] = test system: Nakaseomyces glabratus; test: Antifungal activity against Candida glabrata isolate 4370 after 24 hrs by broth microdilution method; assay type: functional; in short: as §5
[11] = test system: Nakaseomyces glabratus; test: Antifungal activity against 1.04 x 10^8 CFU Candida glabrata isolate 4293 infected in CD1 mouse assessed as reduction in fungal burden per kidney pair at 1 mg/kg/day, ip administered from day 1 to day 2 post viral challenge measured on day 3 postinfection; assay type: functional, organism-based; in short: as §2
[12] = test system: Nakaseomyces glabratus; test: Antifungal activity against 2.44 x 10^8 CFU Candida glabrata isolate 4293 infected in CD1 mouse assessed as inhibition of regrowth in fungal burden in kidney at 1 mg/kg/day, ip administered from day 1 to day 2 post viral challenge measured on day 3 postinfection; assay type: functional, organism-based; in short: as §2
[13] = test system: Nakaseomyces glabratus; test: as §4, with “2.44” for “1.04”; assay type: functional, organism-based; in short: as §2
[14] = test system: Nakaseomyces glabratus; test: Antifungal activity against Candida glabrata isolate 4205 after 48 hrs by broth microdilution method; assay type: functional; conditions: isolate 4205, 48 h; in short: as §5
[15] = test system: Nakaseomyces glabratus; test: Antifungal activity against Candida glabrata isolate 4370 after 48 hrs by broth microdilution method; assay type: functional; in short: as §5
[16] = test system: Nakaseomyces glabratus; test: as §1, with “day 2 followed by PEG-200 infusion from day 3 to day 6 post viral” for “day 2 post viral”; assay type: functional, organism-based; in short: as §2
[17] = test system: Nakaseomyces glabratus; test: Antifungal activity against Candida glabrata isolate 4293 after 48 hrs by broth microdilution method; assay type: functional; in short: as §5
[18] = test system: Candida parapsilosis; test: Antifungal activity against Candida parapsilosis ATCC 22019 after 48 hrs by broth microdilution method; assay type: functional; conditions: Lodderomyces parapsilosis, ATCC 22019, 48 h; in short: as §5
[19] = test system: Nakaseomyces glabratus; test: Antifungal activity against Candida glabrata isolate 4198 after 48 hrs by broth microdilution method; assay type: functional; in short: as §5
[20] = test system: Nakaseomyces glabratus; test: as §3, with “day 2 followed by PEG-200 infusion from day 3 to day 6 post viral” for “day 2 post viral”, “on day 7 postinfection” for “on day 3 postinfection”; assay type: functional, organism-based; in short: as §2

Row | SMILES | Activity [1] | Activity [2] | Activity [3] | MIC [4] | MIC [5] | MIC [6] | MIC [7] | Activity [8] | Activity [9] | MIC [10] | Activity [11] | Activity [12] | Activity [13] | MIC [14] | MIC [15] | Activity [16] | MIC [17] | MIC [18] | MIC [19] | Activity [20]
1 | CC[C@H](C)C[C@H](C)CCCCCCCCC(=O)N[C@H]1C[C@@H](O)[C@@H](NCCN)NC(=O)[C@@H]2[C@@H](O)CCN2C(=O)[C@H]([C@H](O)CCN)NC(=O)[C@H]([C@H](O)[C@@H](O)c2ccc(O)cc2)NC(=O)[C@@H]2C[C@@H](O)CN2C(=O)[C@H]([C@@H](C)O)NC1=O [CASPOFUNGIN] | Active | Active | Active | 0.25 µg/mL (≈ 0.229 µM) | 0.25 µg/mL (≈ 0.229 µM) | ≤ 0.03 µg/mL | 0.25 µg/mL (≈ 0.229 µM) | Active | inactive | 0.125 µg/mL (≈ 0.114 µM) | inactive | Active | Active |  |  |  |  |  |  | 
2 | C[C@@H]1[C@H](O)[C@@H](C)/C=C/C=C/C=C/C=C/C=C/C=C/C=C/[C@H](O[C@@H]2O[C@H](C)[C@@H](O)[C@H](N)[C@@H]2O)C[C@@H]2O[C@](O)(C[C@@H](O)C[C@@H](O)[C@H](O)CC[C@@H](O)C[C@@H](O)CC(=O)O[C@H]1C)C[C@H](O)[C@H]2C(=O)O [AMPHOTERICIN B] | inactive |  | Active |  |  |  |  | inactive | inactive |  | inactive |  | Active | 0.5 µg/mL (≈ 0.541 µM) | 1 µg/mL (≈ 1.08 µM) | inactive | 0.5 µg/mL (≈ 0.541 µM) | 1 µg/mL (≈ 1.08 µM) | 0.5 µg/mL (≈ 0.541 µM) | inactive

From ChEMBL document CHEMBL1151473, “Posaconazole activity against Candida glabrata after exposure to caspofungin or amphotericin B” (2008)
